Several values for one entry are separate records, joined by “and”; a condition that tells them apart may be missing. Equal values may be shown once.
Assays:
[1] = test system: Canis familiaris; experiment: % ectopic beats was measured in unanesthetized dog at 0.056 dose
[2] = species: Canis familiaris; experiment: MABP value was measured in […] at 0.084 dose; type: functional, Canis lupus familiaris
How it was run: (§1)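 Adult female dogs (6.7–14.5 kg) had two-stage ligation of the left anterior descending coronary artery the day before testing. After control ventricular rate, % ectopic beats and mean arterial pressure were recorded, the drug (HCl salt, isotonic solution) was infused iv without anesthesia at 0.1, 0.5 or 1.0 (mg/kg)/min, mostly 0.5. Infusion continued until the arrhythmia was abolished or cardiovascular/CNS toxicity appeared. Cumulative dose is given in mmol/kg; toxicity included convulsion and P-R prolongation ≥25%.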

[3] = test system: Canis familiaris; experiment: Ventricular rate was measured in anesthetized dog at 0.042 dose; type: functional, Canis lupus familiaris, Heart; conditions: in the assay text read “unanesthetized dog” for “anesthetized dog”
How it was run: as §1

[4] = species: Canis familiaris; experiment: Nature of toxicity was expressed; convulsion; type: organism-based, Canis lupus familiaris; conditions: dog, in vivo
How it was run: as §1

[5] = test system: Mus musculus; experiment: Protection against chloroform induced arrhythmias in mice after subcutaneous administration at 100 mg/kg dose.; type: functional
How it was run: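 Groups of 10 unanesthetized mice got sc injection of drug in 0.9% saline. After 20 min observation they were placed one by one in chloroform-vapor-saturated air. When breathing stopped, the thorax was opened and the heart inspected by eye; coordinated ventricular contractions counted as protected.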

[6] = test system: Canis familiaris; experiment: Blood level was measured in anesthetized dog at 0.042 dose; type: functional, Canis lupus familiaris
[7] = test system: Canis familiaris; experiment: Ventricular rate was measured in anesthetized dog at 0.084 dose; type: functional, Canis lupus familiaris, Heart; conditions: in the assay text read “unanesthetized” for “anesthetized”
How it was run: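 Adult female dogs (6.7–14.5 kg) had ventricular arrhythmias from two-stage ligation of the left anterior descending coronary artery the day before. Ventricular rate (bpm) was read at maximal antiarrhythmic effect against cumulative dose.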

[8] = species: Mus musculus; experiment: Percentage toxicity measured as ataxia.; type: organism-based; conditions: in vivo
How it was run: (§2)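 Mice (groups of 10) were dosed sc with drug in 0.9% saline and watched for 20 min for overt toxicity (ataxia, convulsions, loss of righting reflex, death) before chloroform exposure.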

[9] = test system: Canis familiaris; experiment: % ectopic beats was measured in anesthetized dog at 0.038 dose; type: functional, Canis lupus familiaris, Heart; conditions: in the assay text read “unanesthetized” for “anesthetized”
How it was run: (§3)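 Adult female dogs (6.7–14.5 kg) had the left anterior descending coronary artery ligated in two stages the day before testing. Dogs were unanesthetized. Ectopic beats (% of ventricular rate) and mean arterial pressure were read at maximal antiarrhythmic effect against the cumulative dose.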

[10] = Percentage toxicity measured as death of mice.; type: organism-based; set-up: concentration or dose not given beside the values; conditions: mouse, in vivo; read-out: Death
[11] = test system: Canis familiaris; experiment: Ventricular rate was measured in anesthetized dog at 0.038 dose; type: functional, Canis lupus familiaris, Heart; conditions: in the assay text read “unanesthetized dog” for “anesthetized dog”
How it was run: as §1

[12] = species: Mus musculus; experiment: Percentage toxicity measured as convulsions.; type: organism-based; conditions: in vivo
How it was run: as §2

[13] = test system: Canis familiaris; experiment: MABP value was measured in anesthetized dog at 0.042 dose; type: functional, Canis lupus familiaris
[14] = species: Canis familiaris; experiment: (§4) The dose at which toxicity was measured; type: organism-based, Canis lupus familiaris; set-up: unit: mmol/kg; conditions: dog, in vivo
How it was run: as §1

[15] = species: Canis familiaris; experiment: as §4; type: organism-based, Canis lupus familiaris; conditions: dog, in vivo
How it was run: as §1

[16] = species: Mus musculus; experiment: Percentage toxicity measured as loss of righting reflex.; type: organism-based; conditions: in vivo
How it was run: as §2

[17] = test system: Canis familiaris; experiment: % ectopic beats was measured in unanesthetized dog at 0.084 dose
[18] = test system: Canis familiaris; experiment: MABP value was measured in anesthetized dog at 0.056 dose; type: functional, Canis lupus familiaris; conditions: in the assay text read “unanesthetized dog” for “anesthetized dog”
How it was run: as §1

[19] = test system: Canis familiaris; experiment: Ventricular rate was measured in anesthetized dog at 0.056 dose; type: functional, Canis lupus familiaris, Heart; conditions: in the assay text read “unanesthetized dog” for “anesthetized dog”
How it was run: as §1

[20] = test system: Canis familiaris; experiment: Blood level was measured in anesthetized dog at 0.084 dose; type: functional, Canis lupus familiaris
[21] = test system: Canis familiaris; experiment: Ventricular rate was measured in anesthetized dog at 0.042d dose; type: functional, Canis lupus familiaris, Heart; conditions: in the assay text read “unanesthetized dog” for “anesthetized dog”
How it was run: as §1

[22] = test system: Canis familiaris; experiment: MABP value was measured in anesthetized dog at 0.038 dose; type: functional, Canis lupus familiaris; conditions: in the assay text read “unanesthetized dog” for “anesthetized dog”
How it was run: as §3

`CC(C)Oc1ccc2c(c1)C1(CCC2)CC(=O)N(CCCN(C)C)C1=O` (configuration not stated) showed an Ectopic beats [1] of 5%, an MABP [2] of 125 mmHg and a Ventricular rate [3] of 165 beats min-1. For the same compound, the Nature [4] was “convulsion”, the Protection [5] was 50% and the Blood level [6] was 0.013 uM ml-1. The Ventricular rate [7] was 138 beats min-1, the Ataxia [8] was 100% and the Etopic beats [9] was 2%. For the same compound, the mortality [10] was 0%, the Ventricular rate [11] was 120 beats min-1 and the Convulsion [12] was 0%. For the same compound, the MABP [13] was 90 mmHg and 100 mmHg, the Cumulative dose [14] was 0.077 and 0.133 and the Cumulative dose [15] was 0.066. For the same compound, the “Loss of righting reflex” value [16] was 10%, the Ectopic beats [17] was 15% and the MABP [18] was 110 mmHg. It also gave a Ventricular rate [19] of 171 beats min-1, a Blood level [20] of 0.021 uM ml-1 and a Ventricular rate [21] of 150 beats min-1. It also gave an MABP [22] of 75 mmHg.

From ChEMBL document CHEMBL1121715, “New antiarrhythmic agents. 4. 1'-(Aminoalkyl)-1,2,3,4-tetrahydronaphthalene-1-spiro-3'-pyrrolidine-2',5'-dione derivatives” (J Med Chem, 1981)
